Results from ChEMBL document CHEMBL4007417, “Target Elucidation by Cocrystal Structures of NADH-Ubiquinone Oxidoreductase of Plasmodium falciparum (PfNDH2) with Small Molecule To Eliminate Drug-Resistant Malaria” (J Med Chem, 2017).
The source made the active and inactive calls. The calls are words filed in the database; no cut-off is given here.

Assays:
[1] = tested on: Plasmodium yoelii; assay: Antimalarial activity against Plasmodium yoelii YM infected in BALB/c mouse assessed reduction in parasitemia at 10 mg/kg/day, sc for 4 days by Giemsa-staining based microscopic analysis; format: functional, organism-based
Procedure, shortened: (§1)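 P. yoelii-infected mice, n=3 per group. Subcutaneous injection once daily for 4 days starting at 96 h post infection. Parasitemia followed on blood-smear microscopy, with inhibition measured at 24 h post treatment. Cure time taken as the minimum period to cure all mice; survival recorded at 40 days. DMSO controls included.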

[2] = Inhibition of Plasmodium falciparum NDH2 N92R mutant expressed in Escherichia coli DH5alpha competent cells using NADH and ubiquinone-1 as substrate by spectrophotometric analysis
Procedure, shortened: (§2)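 Recombinant PfNDH2 point or double mutants assayed spectrophotometrically at 25 °C. Buffer: 50 mM MOPS pH 7.0, 150 mM NaCl, 1 mM EDTA, 0.01% Triton X-100. Substrates 50 µM NADH and 30 µM ubiquinone-1, with 0.5 nM enzyme and selected inhibitor concentrations.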

[3] = Inhibition of Plasmodium falciparum NDH2 Y475R mutant expressed in Escherichia coli DH5alpha competent cells using NADH and ubiquinone-1 as substrate by spectrophotometric analysis; procedure, shortened: as §2
[4] = Inhibition of Plasmodium falciparum NDH2 S497R mutant expressed in Escherichia coli DH5alpha competent cells using NADH and ubiquinone-1 as substrate by spectrophotometric analysis; procedure, shortened: as §2
[5] = Binding affinity to Plasmodium falciparum NDH2 expressed in Escherichia coli BL21 assessed as NADH Kd by SPR assay (reference value: 5.22 uM)
[6] = tested on: Plasmodium falciparum; assay: Non-competitive inhibition of Plasmodium falciparum NDH2 expressed in Escherichia coli BL21 up to 50 nM by spectrophotometric analysis
[7] = tested on: Plasmodium falciparum; assay: Antimalarial activity against dihydroartemisinin-resistant asexual blood stage Plasmodium falciparum 803 after 72 hrs by SYBR green-based fluorometric analysis; format: functional; conditions: Plasmodium falciparum, 803, 72 h
Procedure, shortened: (§3)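 Mid-ring-stage cultures (~6-10 h post-invasion) at 1% parasitemia and 2% hematocrit, in triplicate. Twofold serial dilutions from a top concentration of 100 nM. Incubated 72 h at 37 °C under 5% CO2/5% O2/90% N2. Lysis buffer containing 5×SYBR Green I added, 20 min in the dark, fluorescence read at ex 485/em 538 nm. EC50 derived.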

[8] = tested on: Plasmodium falciparum; assay: Antimalarial activity against chloroquine/quinine/sulfadoxine-pyrimethamine/amodiaquine-resistant asexual blood stage Plasmodium falciparum Dd2 after 72 hrs by SYBR green-based fluorometric analysis; format: functional; conditions: Dd2, 72 h; procedure, shortened: as §3
[9] = tested on: Plasmodium falciparum; assay: Antimalarial activity against chloroquine/quinine/sulfadoxine-pyrimethamine/amodiaquine-resistant asexual blood stage Plasmodium falciparum Dd2 assessed as reduction in parasite recrudescence at 10 times EC50 for 72 hrs measured after 28 days post invasion by Giemsa staining-based light microscopic analysis; format: functional
Procedure, shortened: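 Parasite cultures exposed for 72 h to 10× EC50 of inhibitor. Drug then removed and cultures maintained for 28 days post treatment. Recrudescence monitored by microscopy.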

[10] = tested on: Plasmodium falciparum; assay: Antimalarial activity against Plasmodium falciparum 3D7 assessed as alteration of parasite morphology at 10 times EC50 dosed at ring stage […] by Giemsa staining-based light microscopic analysis; format: functional, organism-based
[11] = tested on: Plasmodium falciparum; assay: Antimalarial activity against mid/late trophozoite stage of Plasmodium falciparum 3D7 assessed as reduction in parasitemia at 10 times EC50 administered at synchronized early ring stages and then removed from culture at 2 hrs intervals after 34 hrs paraiste invasion stage and measured till 40 hrs post invasion by SYBR green-based fluorometric analysis; format: functional; set-up: scale not given: the % may be the effect or the level left
Procedure, shortened: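 Synchronized early-ring P. falciparum 3D7 treated with about 10×EC50 compound. Compound removed at 2 h intervals starting at t=34 h (trophozoite), then parasites returned to compound-free medium. Maturation through a single ~48 h asexual cycle followed.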

[12] = tested on: HeLa; assay: Cytotoxicity against human HeLa cells assessed as reduction in cell viability up to 2 uM after 48 hrs by MTT assay; format: cell-based
Procedure, shortened: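 HeLa cell viability measured by MTT assay with compound at concentrations up to 2 µM.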

[13] = tested on: Plasmodium yoelii; assay: Antimalarial activity against Plasmodium yoelii YM infected in BALB/c mouse assessed as time duration for parasite cure at 5 mg/kg, sc administered QD for 4 days starting at 2 hrs post infection by Giemsa-staining based microscopic analysis; format: functional
Procedure, shortened: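 P. yoelii-infected mice, n=3 per group. Subcutaneous injection once daily for 4 days starting at 2 h post infection. Growth inhibition determined at 24 h post treatment by blood-smear microscopy. Cure time taken as the minimum period to cure all mice in the group.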

[14] = tested on: Plasmodium yoelii; assay: Antimalarial activity against Plasmodium yoelii YM infected in BALB/c mouse assessed as mouse survival at 5 mg/kg, sc administered QD for 4 days starting at 2 hrs post infection by Giemsa-staining based microscopic analysis; format: functional
Procedure, shortened: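 Mice inoculated with 1×106 P. yoelii parasites, then dosed subcutaneously once daily for 4 days starting 2 h post infection. Parasitemia followed by microscopy of blood smears. Survival scored at 40 days post infection in groups of n=3 mice. DMSO-only controls.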

[15] = tested on: Plasmodium yoelii; assay: Antimalarial activity against Plasmodium yoelii YM infected in BALB/c mouse assessed as parasite growth inhibition at 10 mg/kg, sc administered QD for 4 days starting at 96 hrs post infection by Giemsa-staining based microscopic analysis; format: functional; conditions: read-out: GI; procedure, shortened: as §1
[16] = tested on: Plasmodium yoelii; assay: Antimalarial activity against Plasmodium yoelii YM infected in BALB/c mouse assessed as mouse survival at 10 mg/kg, sc administered QD for 4 days starting at 96 hrs post infection by Giemsa-staining based microscopic analysis; format: functional
Procedure, shortened: (§4)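 Mice inoculated with 1×106 P. yoelii parasites. Subcutaneous dosing for 4 days starting 96 h post infection, given once daily or twice daily 8 h apart. Parasitemia followed on Giemsa-stained blood smears. Survival recorded at 40 days post infection; groups of n=3. DMSO-only mice served as untreated controls.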

[17] = tested on: Plasmodium yoelii; assay: Antimalarial activity against Plasmodium yoelii YM infected in BALB/c mouse assessed as time duration for parasite cure at 10 mg/kg, sc administered BID for 4 days starting at 96 hrs post infection, 8 hrs apart by Giemsa-staining based microscopic analysis; format: functional
Procedure, shortened: (§5)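 P. yoelii-infected mice, n=3 per group. Subcutaneous injection twice daily, 8 h apart, for 4 days starting at 96 h post infection. Growth inhibition read from blood smears at 24 h post treatment. Cure time taken as the minimum period to cure all mice in the group. DMSO controls included.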

[18] = tested on: Plasmodium yoelii; assay: Antimalarial activity against Plasmodium yoelii YM infected in BALB/c mouse assessed as parasite growth inhibition at 30 mg/kg, sc administered BID for 4 days starting at 96 hrs post infection, 8 hrs apart by Giemsa-staining based microscopic analysis; format: functional; conditions: read-out: GI; procedure, shortened: as §5
[19] = tested on: Plasmodium yoelii; assay: Antimalarial activity against Plasmodium yoelii YM infected in BALB/c mouse assessed as mouse survival at 30 mg/kg, sc administered BID for 4 days starting at 96 hrs post infection, 8 hrs apart by Giemsa-staining based microscopic analysis; format: functional; procedure, shortened: as §4
[20] = tested on: Plasmodium yoelii; assay: Antimalarial activity against Plasmodium yoelii YM infected in BALB/c mouse assessed as parasite cure level at 10 to 90 mg/kg, ip administered on days 1 post infection by Giemsa-stained microscopic analysis; format: functional, organism-based
Procedure, shortened: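 Mice (groups of three) inoculated with 1×10^6 P. yoelii parasites. Single intraperitoneal dose of 10, 30 or 90 mg/kg given 24 h after inoculation. DMSO-only untreated group included. Outcome followed by blood-smear microscopy for cure, with survival scored at 40 days post infection.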

[21] = tested on: Plasmodium falciparum; assay: Binding affinity to Plasmodium falciparum NDH2 expressed in Escherichia coli BL21 assessed as reduction in NADH Kd by SPR assay
[22] = tested on: Plasmodium falciparum; assay: Synergistic antimalarial activity against Plasmodium falciparum in presence of chloroquine; format: functional
Procedure, shortened: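 In vitro drug interaction analyses with other antimalarials against P. falciparum. Experiments repeated three times; error bars s.e.m.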

SMILES: Cc1c(-c2ccc(Cc3ccc(OC(F)(F)F)cc3)cc2)[nH]c2cccc(F)c2c1=O
- Activity [1]: Active
- IC50 [2]: 16.7 nM
- IC50 [3]: 31.7 nM
- IC50 [4]: 17.1 nM
- Kd [5]: 37200 nM
- inhibition [6]: Active
- EC50 [7]: 5.56 nM
- EC50 [8]: 3.83 nM
- Activity [9]: Active
- Activity [10]: Active
- Activity [11]: >=50%
- Activity [12]: Non-Toxic
- Time [13]: 28 days
- survival at 5 mg/kg [14]: 100%
- inhibition in vivo at 10 mg/kg [15]: 98.4%
- survival at 10 mg/kg [16]: 100%
- Time [17]: 16 days
- inhibition in vivo at 30 mg/kg [18]: 100%
- survival at 30 mg/kg [19]: 100%
- Activity [20]: Active
- fold change (FC) [21]: 7
- fractional inhibitory concentration index (FICI) [22]: 1.52
